The source of these data is ChEMBL document CHEMBL1157361, “Steady-state disposition of the nonpeptidic protease inhibitor tipranavir when coadministered with ritonavir” (Antimicrob Agents Chemother, 2007).

Structures are written as SMILES.

The nature of data set [1]: Biodistribution in healthy human assessed as radioactive drug dose recovery in urine at 500 mg, po twice daily coadministered with ritonavir 200 mg, po twice daily for 21 days with additional single dose of 551 mg, po on day 7. In kind it is ADME, organism-based. Conditions: in vivo, 504 h.
The test system of data set [2] is Homo sapiens. Nature of the data set: Volume of distribution ( 0 to 12 hrs) in healthy human blood at 500 mg, po twice daily coadministered with ritonavir 200 mg, po twice daily for 21 days with additional single dose of 551 mg, po on day 7. As to conditions: in vivo. In kind it is ADME, organism-based. Summed up:
(§1)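 Healthy male nonsmoking volunteers (9 completed) on TPV 500 mg + RTV 200 mg orally twice daily. On day 7, after a light snack 60 min earlier, they took 500 mg [14C]TPV (90 µCi) + 200 mg RTV and fasted 4 h; unlabelled dosing then resumed to day 20. Samples were stored at about –20°C until analysis.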

Data set [3] relates to Homo sapiens. Nature of the data set: Biodistribution in healthy human assessed as radioactive drug dose recovery at 500 mg, po twice daily coadministered with ritonavir 200 mg, po twice daily for 21 days with additional single dose of 551 mg, po on day 7. In kind it is ADME, organism-based. Conditions: in vivo, 504 h. Summed up: as §1
Data set [4] is described as follows: Biodistribution in healthy human urine at 500 mg, po twice daily coadministered with ritonavir 200 mg, po twice daily for 21 days with additional single dose of 551 mg, po on day 7. Type of data set: ADME, organism-based. Conditions: in vivo, 504 h. The essentials: as §1
Data set [5] relates to Homo sapiens. In words: Cmax ( 0 to 12 hrs) in healthy human plasma at 500 mg, po twice daily coadministered with ritonavir 200 mg, po twice daily for 21 days with additional single dose of 551 mg, po on day 7. In kind it is ADME, organism-based. Also on record: dose 500 mg, route oral. Conditions: in vivo. The essentials:
as §1

The nature of data set [6]: Biodistribution in healthy human urine assessed as Tipranavir hydroxyl metabolite H-1 level at 500 mg, po twice daily coadministered with ritonavir 200 mg, po twice daily for 21 days with additional single dose of 551 mg, po on day 7. In kind it is ADME, organism-based. As to conditions: in vivo, 504 h. The essentials: as §1
For data set [7], the system named is Homo sapiens. Nature of the data set: Tlast ( 0 to infinity) in healthy human blood at 500 mg, po twice daily coadministered with ritonavir 200 mg, po twice daily for 21 days with additional single dose of 551 mg, po on day 7. In kind it is ADME, organism-based. As to conditions: in vivo, 504 h. Summed up: as §1
A short description of data set [8]: Biodistribution in healthy human feces assessed as Tipranavir hydroxyl metabolite H-1 level at 500 mg, po twice daily coadministered with ritonavir 200 mg, po twice daily for 21 days with additional single dose of 551 mg, po on day 7. In kind it is ADME, organism-based. As to conditions: in vivo, 504 h. The essentials:
as §1

Data set [9] can be described thus: Biodistribution in healthy human excreta at 500 mg, po twice daily coadministered with ritonavir 200 mg, po twice daily for 21 days with additional single dose of 551 mg, po on day 7. In kind it is ADME, organism-based. Conditions: in vivo, 504 h. The essentials:
as §1

A short description of data set [10]: Biodistribution in healthy human excreta assessed as Tipranavir oxidation metabolite H-2 level at 500 mg, po twice daily coadministered with ritonavir 200 mg, po twice daily for 21 days with additional single dose of 551 mg, po on day 7. As to conditions: in vivo, 504 h. Type of data set: ADME, organism-based. Summed up:
as §1

A short description of data set [11]: Biodistribution in healthy human urine assessed as Tipranavir glucuronidation conjugate H-3 level at 500 mg, po twice daily coadministered with ritonavir 200 mg, po twice daily for 21 days with additional single dose of 551 mg, po on day 7. As to conditions: in vivo, 504 h. In kind it is ADME, organism-based. The essentials:
as §1

The test system of data set [12] is Homo sapiens. Nature of the data set: Tlast ( 0 to infinity) in healthy human plasma at 500 mg, po twice daily coadministered with ritonavir 200 mg, po twice daily for 21 days with additional single dose of 551 mg, po on day 7. Type of data set: ADME, organism-based. As to conditions: in vivo, 504 h. The essentials: as §1
Data set [13] has as its system Plasma. In words: Biodistribution in healthy human plasma assessed as Tipranavir hydroxyl metabolite H-1 level at 500 mg, po twice daily coadministered with ritonavir 200 mg, po twice daily for 21 days with additional single dose of 551 mg, po on day 7 measured 3 hrs postdose. In kind it is ADME, organism-based. As to conditions: in vivo. The essentials: as §1
Data set [14] concerns Homo sapiens. Nature of the data set: Volume of distribution ( 0 to 12 hrs) in healthy human plasma at 500 mg, po twice daily coadministered with ritonavir 200 mg, po twice daily for 21 days with additional single dose of 551 mg, po on day 7. Type of data set: ADME, organism-based. As to conditions: in vivo. Summed up: as §1
Data set [15] can be described thus: Biodistribution in healthy human feces assessed as Tipranavir oxidation metabolite H-2 level at 500 mg, po twice daily coadministered with ritonavir 200 mg, po twice daily for 21 days with additional single dose of 551 mg, po on day 7. Type of data set: ADME, organism-based. As to conditions: in vivo, 504 h. The essentials:
as §1

The nature of data set [16]: Biodistribution in healthy human assessed as radioactive drug dose recovery in feces at 500 mg, po twice daily coadministered with ritonavir 200 mg, po twice daily for 21 days with additional single dose of 551 mg, po on day 7. In kind it is ADME, organism-based. Conditions: in vivo, 504 h. Summed up: as §1
The nature of data set [17]: Biodistribution in healthy human excreta assessed as Tipranavir hydroxyl metabolite H-1 level at 500 mg, po twice daily coadministered with ritonavir 200 mg, po twice daily for 21 days with additional single dose of 551 mg, po on day 7. In kind it is ADME, organism-based. Conditions: in vivo, 504 h. The essentials: as §1
Data set [18] relates to Homo sapiens. Nature of the data set: Volume of distribution ( 0 to infinity) in healthy human blood at 500 mg, po twice daily coadministered with ritonavir 200 mg, po twice daily for 21 days with additional single dose of 551 mg, po on day 7. In kind it is ADME, organism-based. Conditions: in vivo, 504 h. Summed up:
as §1

Data set [19] relates to Plasma. In words: Biodistribution in healthy human plasma assessed as Tipranavir glucuronidation conjugate H-3 level at 500 mg, po twice daily coadministered with ritonavir 200 mg, po twice daily for 21 days with additional single dose of 551 mg, po on day 7 measured 3 hrs postdose. Type of data set: ADME, organism-based. Conditions: in vivo. Summed up:
as §1

Data set [20] can be described thus: Biodistribution in healthy human sexcreta assessed as Tipranavir glucuronidation conjugate H-3 level at 500 mg, po twice daily coadministered with ritonavir 200 mg, po twice daily for 21 days with additional single dose of 551 mg, po on day 7. Type of data set: ADME, organism-based, Excreta. As to conditions: in vivo, 504 h. Summed up:
as §1

In data set [21] the test system is Homo sapiens. Nature of the data set: Volume of distribution ( 0 to infinity) in healthy human plasma at 500 mg, po twice daily coadministered with ritonavir 200 mg, po twice daily for 21 days with additional single dose of 551 mg, po on day 7. As to conditions: in vivo, 504 h. Type of data set: ADME, organism-based. The essentials:
as §1

Data set [22] can be described thus: Cmax in healthy human at 500 mg, po twice daily coadministered with ritonavir 200 mg, po twice daily for 21 days with additional single dose of 551 mg, po on day 7. Also on record: dose 500 mg, route oral. Type of data set: ADME, organism-based. Conditions: in vivo. Summed up:
as §1

Data set [23] can be described thus: Tmax in healthy human at 500 mg, po twice daily coadministered with ritonavir 200 mg, po twice daily for 21 days with additional single dose of 551 mg, po on day 7. In kind it is ADME, organism-based. As to conditions: in vivo. The essentials:
as §1

The test system of data set [24] is Homo sapiens. In words: Volume of distribution in healthy human at 500 mg, po twice daily coadministered with ritonavir 200 mg, po twice daily for 21 days with additional single dose of 551 mg, po on day 7. In kind it is ADME, organism-based. As to conditions: in vivo, 504 h. Summed up: as §1
Data set [25] relates to Homo sapiens. In words: Toxicity in healthy human at 500 mg, po twice daily coadministered with ritonavir 200 mg, po twice daily for 21 days with additional single dose of 551 mg, po on day 7. In kind it is organism-based. As to conditions: in vivo, 504 h.
Data set [26] in a line: Clearance life in healthy human at 500 mg, po twice daily coadministered with ritonavir 200 mg, po twice daily for 21 days with additional single dose of 551 mg, po on day 7. As to conditions: in vivo. Type of data set: ADME, organism-based. Summed up: as §1
Data set [27] in a line: Drug level in healthy human at 500 mg, po twice daily coadministered with ritonavir 200 mg, po twice daily for 21 days with additional single dose of 551 mg, po on day 7 measured 12 hrs postdose. In kind it is ADME, organism-based. As to conditions: plasma. The essentials: as §1
Data set [28] is described as follows: AUC (0 to 12 hrs) in healthy human at 500 mg, po twice daily coadministered with ritonavir 200 mg, po twice daily for 21 days with additional single dose of 551 mg, po on day 7. Type of data set: ADME, organism-based. As to conditions: plasma. Further details: dose 500 mg, time < 12 hr, route oral. The essentials:
as §1

A short description of data set [29]: Half life in healthy human at 500 mg, po twice daily coadministered with ritonavir 200 mg, po twice daily for 21 days with additional single dose of 551 mg, po on day 7. As to conditions: in vivo. Type of data set: ADME, organism-based. The essentials:
as §1

Turning to `CCC[C@@]1(CCc2ccccc2)CC(O)=C([14C@H](CC)c2cccc(NS(=O)(=O)c3ccc(C(F)(F)F)cn3)c2)C(=O)O1`, the Drug uptake in data set [1] is given as 4.59%; in data set [3], 75.3%; in data set [4], < 0.1 %ID; in [6], < 0.1 %ID; in [8], 3.2 %ID; in data set [9] it was 53.5 %ID. The Drug uptake turned out to be 0.4 %ID in data set [10]; 0.5 %ID in data set [11]; 0.1 µg/mL in [13]; 0.4 %ID in data set [15]; 70.4% in data set [16]; 3.2 %ID in data set [17]. Besides, the Drug uptake was determined as 0.05 µg/mL in data set [19] and 0.5 %ID in [20]. Moreover, the Vd in [2] came to 15.68 L; in [14], 8.32 L; in data set [18], 44.23 L; in data set [21], 32.47 L. Besides, in data set [5], the Cmax (as a rule, the maximum level reached in the sampled fluid or tissue) was 90.5 µM. Besides, the figures for the Tlast in data set [7] and in data set [12] were 64 h and 90.67 h, respectively.

Regarding `CCC[C@@]1(CCc2ccccc2)CC(O)=C([C@H](CC)c2cccc(NS(=O)(=O)c3ccc(C(F)(F)F)cn3)c2)C(=O)O1` [TIPRANAVIR], the Cmax in [22] was 99.4 µM. Further, in [23], the time of peak concentration (Tmax) – broadly, the time from dosing to the highest level – is 2.9 h. Moreover, in data set [24], the Vd came to 9.6 L. The Activity entry in data set [25] was “Non-toxic”. The CL/F (commonly the apparent clearance, not corrected for the fraction that reaches the circulation) in data set [26] is 24.5 mL/min. Besides, in data set [27], the concentration at 12 h came out at 25.9 µM. Moreover, the AUC(0-t) (as a rule, the area under the concentration-time curve up to a stated or last time point) at 12 h in [28] stood at 657 µM·h. Besides, the half-life (as a rule, the time needed for the level to fall by half in the phase considered) in [29] is 4.6 h.
